Measured values reported in article PMC3944088 (ACS chemical biology, 2013).
Blank lines part the entries; values can stand above or below the compound they belong to.

What was measured:
[1] = test system: A549, H23 and H1648 NSCLC cell lines; assay: Dose-response inhibition of cellular viability in NSCLC cell lines; assay type: cell-based; details: for activity in inhibition of cellular viability (dose-response): A549, H23, H1648 NSCLC cell lines
Method in brief: (§1)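 Viability read by ATP-based luminescence (CellTiter-Glo) after exposure of lung cancer cell lines to the test compound. For the GSK3 comparison in A549 cells, the known pan-GSK3 inhibitors BIO and LiCl were run alongside. Enantiomers were compared in A549 and H1648 cells.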

[2] = test system: panel of 24 KRAS-mutant and wild-type lung cancer cell lines; assay: Cell viability screen across a panel of 24 lung cancer cell lines; assay type: cell-based; details: 0.5 and 2.5 μM
Method in brief: as §1

[3] = test system: A549 NSCLC cells; assay: Cell viability of A549 NSCLC cells with GSK3 inhibitors; assay type: cell-based
Method in brief: as §1

[4] = test system: A549 cells; assay: Apoptosis by PARP-1 cleavage in A549 cells; assay type: cell-based
Method in brief: (§2)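 A549 cells were treated with the test compound or the reference pan-GSK3 inhibitor BIO (concentrations in μM), then lysates were immunoblotted for PARP-1 cleavage and total c-MET. In parallel, GSK3α and GSK3β were knocked down by siRNA, each alone, both combined, or with one siRNA targeting both, against a non-targeting control. These cells were blotted 72 hours post-transfection.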

[5] = test system: c-MET; assay: Total c-MET levels in A549 cells; assay type: cell-based
Method in brief: as §2

[6] = target: T1, c-MET (Homo sapiens, UniProt P08581); assay: c-MET autophosphorylation in A549 cells; assay type: cell-based; details: 30 minute treatment, 250 nM for crizotinib, PHA-665752, PF-04217903
[7] = target: GSK3β (Homo sapiens, UniProt P49841); assay: In vitro kinase inhibition assay GSK3β; assay type: biochemical; details: Millipore and Reaction Biology platforms
[8] = target: T1, c-MET; details: reported ref 8, 17; cited from earlier work
[9] = target: GSK3α (Homo sapiens, UniProt P49840); assay: In vitro kinase inhibition assay GSK3α; assay type: biochemical; details: Millipore and Reaction Biology platforms
[10] = test system: MV-4–11 MLL-rearranged leukemia cells; assay: Viability of MV-4–11 MLL-rearranged leukemia cells; assay type: cell-based; details: MV-4–11 cells
[11] = target: T1, c-MET; assay: In vitro kinase inhibition c-MET; assay type: biochemical
[12] = test system: RS4;11 MLL-rearranged leukemia cells; assay: Viability of RS4; assay type: cell-based; details: RS4;11 cells
[13] = test system: β-catenin; assay: Total β-catenin levels in A549 cells; assay type: cell-based; details: A549 cells after treatment
[14] = test system: A549 cells; assay: Cell cycle analysis in A549 cells; assay type: cell-based
[15] = test system: MV-4–11 and RS4;11 MLL-rearranged leukemia cells; assay: β-catenin stabilisation and cell cycle in MLL-rearranged leukemia cells; assay type: cell-based

T1 sequence (P08581 25-1390): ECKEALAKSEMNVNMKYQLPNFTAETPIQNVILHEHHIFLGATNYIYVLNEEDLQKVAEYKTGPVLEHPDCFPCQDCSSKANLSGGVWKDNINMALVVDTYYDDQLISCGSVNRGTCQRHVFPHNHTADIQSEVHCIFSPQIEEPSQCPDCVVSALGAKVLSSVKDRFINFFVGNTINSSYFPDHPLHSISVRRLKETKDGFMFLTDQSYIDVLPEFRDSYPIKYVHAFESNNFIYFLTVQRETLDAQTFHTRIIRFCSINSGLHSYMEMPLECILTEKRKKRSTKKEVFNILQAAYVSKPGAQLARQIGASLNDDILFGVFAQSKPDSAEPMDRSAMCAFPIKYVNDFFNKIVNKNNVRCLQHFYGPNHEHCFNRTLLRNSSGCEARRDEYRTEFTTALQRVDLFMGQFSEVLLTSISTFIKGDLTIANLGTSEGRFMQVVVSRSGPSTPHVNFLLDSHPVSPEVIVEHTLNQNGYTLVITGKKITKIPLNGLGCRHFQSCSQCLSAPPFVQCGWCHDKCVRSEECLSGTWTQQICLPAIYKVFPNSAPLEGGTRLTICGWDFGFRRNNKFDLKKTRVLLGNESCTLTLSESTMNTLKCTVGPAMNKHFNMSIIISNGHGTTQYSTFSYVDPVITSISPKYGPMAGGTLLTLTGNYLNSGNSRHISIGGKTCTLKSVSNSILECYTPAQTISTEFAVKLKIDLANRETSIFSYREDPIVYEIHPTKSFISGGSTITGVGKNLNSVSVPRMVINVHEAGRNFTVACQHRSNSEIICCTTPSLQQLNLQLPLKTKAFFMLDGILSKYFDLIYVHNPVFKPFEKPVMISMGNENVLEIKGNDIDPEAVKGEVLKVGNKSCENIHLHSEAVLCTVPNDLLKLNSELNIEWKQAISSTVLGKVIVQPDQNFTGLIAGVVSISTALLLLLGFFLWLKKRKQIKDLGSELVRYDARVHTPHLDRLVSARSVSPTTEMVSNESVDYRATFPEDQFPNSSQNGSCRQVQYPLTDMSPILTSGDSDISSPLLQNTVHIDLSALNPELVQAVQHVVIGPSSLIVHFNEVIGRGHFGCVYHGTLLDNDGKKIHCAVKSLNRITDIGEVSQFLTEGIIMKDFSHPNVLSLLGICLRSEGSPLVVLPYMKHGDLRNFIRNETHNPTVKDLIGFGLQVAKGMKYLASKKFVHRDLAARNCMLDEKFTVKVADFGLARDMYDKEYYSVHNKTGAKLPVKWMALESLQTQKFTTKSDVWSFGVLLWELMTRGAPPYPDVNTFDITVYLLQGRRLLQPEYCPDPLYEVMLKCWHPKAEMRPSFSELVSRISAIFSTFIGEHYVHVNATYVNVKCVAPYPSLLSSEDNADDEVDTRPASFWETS
Chain of GSK3α (P49840 whole entry): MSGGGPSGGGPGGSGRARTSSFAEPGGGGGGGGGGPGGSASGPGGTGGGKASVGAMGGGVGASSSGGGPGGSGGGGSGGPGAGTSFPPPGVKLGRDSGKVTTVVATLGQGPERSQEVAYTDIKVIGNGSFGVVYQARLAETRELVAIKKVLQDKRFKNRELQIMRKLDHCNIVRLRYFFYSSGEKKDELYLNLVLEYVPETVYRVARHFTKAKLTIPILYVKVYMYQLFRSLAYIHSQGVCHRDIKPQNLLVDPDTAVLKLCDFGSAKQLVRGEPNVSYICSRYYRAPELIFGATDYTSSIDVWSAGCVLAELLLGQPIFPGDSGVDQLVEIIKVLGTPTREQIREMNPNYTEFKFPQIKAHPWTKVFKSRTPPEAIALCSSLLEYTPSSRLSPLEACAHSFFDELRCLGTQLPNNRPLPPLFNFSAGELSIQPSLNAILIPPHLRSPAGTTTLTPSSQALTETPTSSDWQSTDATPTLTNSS
Chain of GSK3β (P49841 whole entry): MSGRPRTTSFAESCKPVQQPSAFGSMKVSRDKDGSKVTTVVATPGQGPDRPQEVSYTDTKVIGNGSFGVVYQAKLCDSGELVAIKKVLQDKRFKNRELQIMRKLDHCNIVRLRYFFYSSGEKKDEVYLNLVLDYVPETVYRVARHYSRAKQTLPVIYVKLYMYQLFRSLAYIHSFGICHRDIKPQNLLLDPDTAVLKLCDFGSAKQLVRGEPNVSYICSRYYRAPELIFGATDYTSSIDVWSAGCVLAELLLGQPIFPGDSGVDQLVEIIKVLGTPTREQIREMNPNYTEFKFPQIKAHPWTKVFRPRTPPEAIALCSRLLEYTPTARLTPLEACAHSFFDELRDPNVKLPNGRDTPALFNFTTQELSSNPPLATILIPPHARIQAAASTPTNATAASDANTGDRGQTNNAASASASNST

SMILES: C[C@@H](Oc1cc(-c2cnn(C3CCNCC3)c2)cnc1N)c1c(Cl)ccc(F)c1Cl [crizotinib]
activity in inhibition of cellular viability (dose-response) [1]: only weak activity | effect on cellular viability across lung cancer cell line panel [2]: no significant effects

SMILES: [Cl-].[Li+] [LiCl]
antiproliferative activity in A549 cells [3]: showed antiproliferative activity | potency range of antiproliferative activity [3]: low millimolar activity

SMILES: O=C1Nc2cc(Br)ccc2/C1=C1/Nc2ccccc2/C1=N\O [BIO]
antiproliferative activity in A549 cells [3]: showed antiproliferative activity | apoptosis indicated by PARP-1 cleavage [4]: able to induce apoptosis in A549 cells, albeit slightly delayed | c-MET levels upon treatment [5]: decreased c-MET levels

inhibition of c-MET autophosphorylation [6]: effectively inhibited
SMILES: Cc1[nH]c(/C=C2\C(=O)Nc3ccc(S(=O)(=O)Cc4c(Cl)cccc4Cl)cc32)c(C)c1C(=O)N1CCC[C@@H]1CN1CCCC1 [PHA-665752]

SMILES: COc1cc2nccc(Oc3ccc(NC(=O)C4(C(=O)Nc5ccc(F)cc5)CC4)cc3)c2cc1OC [cabozantinib]
effect on cellular viability across lung cancer cell line panel [2]: no significant effects

SMILES: OCCn1cc(-c2cnc3nnn(Cc4ccc5ncccc5c4)c3n2)cn1 [PF-04217903]
activity in inhibition of cellular viability (dose-response) [1]: no measurable | effect on cellular viability across lung cancer cell line panel [2]: no significant effects

SMILES: O=C1NC(=O)[C@H](c2cn3c4c(cccc24)CCC3)[C@H]1c1c[nH]c2ccccc12 [compound 7, (+)-3S,4S-tivantinib]
activity in (−)-tivantinib-sensitive cell lines (cellular viability) ([1]; A549 and H1648 cells, compared with (−)-tivantinib): substantially weaker activity | IC50 for inhibition of GSK3β in vitro kinase activity [7]: significantly weaker inhibitor | activity against c-MET [8]: inactive | IC50 for inhibition of GSK3α in vitro kinase activity [9]: significantly weaker inhibitor

inhibition of c-MET autophosphorylation [6]: essentially no effect | IC50 ([1]; read-out: IC50 for inhibition of cellular viability): ~500 nM | IC50 for inhibition of GSK3β in vitro kinase activity [7]: upper nanomolar range | inhibition of c-MET (in vitro kinase) [11]: only weakly inhibited | IC50 for inhibition of GSK3α in vitro kinase activity [9]: upper nanomolar range
SMILES: O=C1NC(=O)[C@@H](c2cn3c4c(cccc24)CCC3)[C@@H]1c1c[nH]c2ccccc12 [tivantinib]
inhibition of viability [10]: potently inhibited viability | apoptosis indicated by PARP-1 cleavage [4]: induce apoptosis | c-MET levels upon treatment [5]: decreased c-MET levels | effect on cellular viability across lung cancer cell line panel [2]: inhibited the viability of the majority of these | inhibition of viability [12]: potently inhibited viability | total β-catenin levels [13]: increase in total β-catenin levels | cell cycle effect [14]: G2/M cell cycle arrest | cell cycle effect [15]: induced G1 cell cycle arrest | β-catenin stabilisation [15]: stabilized β-catenin
